Experiments:
advanced solid tumors = experiment: RECIST 1.0 response, phase I dose escalation; type: in vivo, human
Summary of the method: (§1)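 Patients received IV temsirolimus 25 mg weekly, with a 1-wk single-agent run-in, then daily oral HCQ, treated until progression. Patients were evaluable for response after completing ≥2 wk of concurrent HCQ and temsirolimus. Progression was defined as >20% increase in measurable disease or appearance of a new lesion. Non-evaluable patients were replaced.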

advanced melanoma = experiment: RECIST 1.0 response and progression-free survival, melanoma patients; type: in vivo, human
Summary of the method: as §1

[1] = Phase I dose escalation, HCQ dose cohort 200 + TEM, N=6 evaluable
[2] = Phase I dose escalation, HCQ dose cohort 400 + TEM, N=3
[3] = Phase I dose escalation, HCQ dose cohort 800 + TEM, N=9
[4] = Phase I dose escalation, HCQ dose cohort 1200 + TEM, N=3
[5] = Phase I dose escalation, Total, N=21 evaluable
[6] = dose escalation, of 19 patients
[7] = Melanoma patients, HCQ dose cohort 200–800 + TEM, N=6
[8] = Melanoma patients, HCQ dose cohort 1200 + TEM, N=13
[9] = melanoma expansion, of 12 patients, HCQ 1200 mg/d + TEM

CCN(CCO)CCCC(C)Nc1ccnc2cc(Cl)ccc12 (stereo not shown) [HCQ, hydroxychloroquine]
PD (progressive disease), patients (advanced solid tumors; [1]): 2 | PR (partial response), patients (advanced solid tumors; [1]): 0 | PD (progressive disease), patients (advanced solid tumors; [2]): 0 | PR (partial response), patients (advanced solid tumors; [2]): 0 | PD (progressive disease), patients (advanced solid tumors; [3]): 4 | PR (partial response), patients (advanced solid tumors; [3]): 0 | PD (progressive disease), patients (advanced solid tumors; [4]): 1 | PR (partial response), patients (advanced solid tumors; [4]): 0 | PD (progressive disease), % (advanced solid tumors; [5]): 33% | PD (progressive disease), patients (advanced solid tumors; [5]): 7 | PR (partial response), % (advanced solid tumors; [5]): 0 (0%) | PR (partial response), patients (advanced solid tumors; [5]): 0 (0%) | Partial responses by RECIST 1.0, whole study (advanced solid tumors; all cohorts): No partial responses | Patients with some degree of tumor shrinkage (waterfall plot) (advanced solid tumors; [6]): 7 | Patients with some degree of tumor shrinkage, % (advanced solid tumors; [6]): 37% | PD (progressive disease), patients (advanced melanoma; [7]): 1 | PR (partial response), patients (advanced melanoma; [7]): 0 | PD (progressive disease), patients (advanced melanoma; [8]): 4 | PR (partial response), patients (advanced melanoma; [8]): 0 | PD (progressive disease), % (advanced melanoma; Melanoma patients, Total, N=19): 26% | PD (progressive disease), patients (advanced melanoma; Melanoma patients, Total, N=19): 5 | PR (partial response), patients (advanced melanoma; Melanoma patients, Total, N=19): 0 | Median progression-free survival (advanced melanoma; evaluable melanoma patients, HCQ 1200 mg/d + TEM, 95%CI 2–6 mo): 3.5 mo | Patients with some degree of tumor shrinkage (waterfall plot) (advanced melanoma; [9]): 6 | Patients with some degree of tumor shrinkage, % (advanced melanoma; [9]): 50%

Reference: publication PMC4203516 (Autophagy, 2014)
